Activity calls are given as the source filed them. The rule behind the calls is not given here.
Columns and labels:
[1] = target: T1, Tyrosine-protein phosphatase non-receptor type 1 (Homo sapiens) (UniProt P18031); assay: (§1) Inhibition of PTP1B (1 to 298 residues) (unknown origin) using DifMUP as substrate preincubated for 30 mins followed by substrate addition and measured after 30 mins by fluorescence assay
T1 sequence (whole entry): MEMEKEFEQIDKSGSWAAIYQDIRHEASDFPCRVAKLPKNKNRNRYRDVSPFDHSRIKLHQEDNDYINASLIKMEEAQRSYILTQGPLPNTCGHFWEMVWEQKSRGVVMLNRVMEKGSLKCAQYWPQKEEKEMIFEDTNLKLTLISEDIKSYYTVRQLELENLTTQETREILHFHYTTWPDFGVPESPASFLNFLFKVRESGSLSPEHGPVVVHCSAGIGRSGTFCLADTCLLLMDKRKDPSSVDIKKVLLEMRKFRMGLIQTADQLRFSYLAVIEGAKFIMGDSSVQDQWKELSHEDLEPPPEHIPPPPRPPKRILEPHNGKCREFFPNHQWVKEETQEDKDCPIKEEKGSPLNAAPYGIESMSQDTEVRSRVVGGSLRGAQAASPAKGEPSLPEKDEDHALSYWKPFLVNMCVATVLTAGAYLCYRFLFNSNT
Procedure, shortened: (§2)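 PTP1B catalytic domain (aa 1–298, 5 nM final) preincubated with compound (diluted in DMSO) 30 min at RT in the dark. DifMUP (30 μM final) added, 30 min at RT. Stopped with H2O2 (0.5% final), 30 min RT. Fluorescence read at Ex 360/Em 450 nm. Buffer: 50 mM citrate pH 6.0, 100 mM NaCl, 1 mM EDTA, 0.1 mM DTT, 0.01% Brij35.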

[2] = Effect on fluorescence read out during PTP1B enzymatic reaction compound treated post enzyme-substrate reaction and susequent H2O2-mediated enzyme deactivation
Procedure, shortened: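 Read-out counter assay. PTP1B (aa 1–298) turned over DifMUP first, then the enzyme was deactivated with H2O2 and compound added. A drop in fluorescence (Ex 360/Em 450 nm) marks interference with the read-out. Concentration–response format.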

[3] = target: T1, Tyrosine-protein phosphatase non-receptor type 1 (Homo sapiens); assay: Reversible inhibition of PTP1B (1 to 298 residues) (unknown origin) using 10 fold excess DifMUP as substrate preincubated for 30 mins followed by substrate addition and measured after 30 mins by fluorescence assay
[4] = target: T2, Tyrosine-protein phosphatase non-receptor type 1 (Homo sapiens, UniProt P18031); assay: Competitive inhibition of PTP1B (1 to 298 residues) (unknown origin) using 15 uM DifMUP as substrate preincubated for 30 mins followed by substrate addition and measured after 30 mins by fluorescence assay
T2 sequence (P18031 whole entry): T1 sequence (whole entry)
Procedure, shortened: (§3)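 PTP1B aa 1–298 (5 nM final) preincubated with compound 30 min at RT in the dark, then DifMUP added, 30 min at RT. Stopped with 0.5% final H2O2, 30 min. Fluorescence read at Ex 360/Em 450 nm. Buffer: citrate pH 6.0, NaCl, EDTA, DTT, Brij35.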

[5] = target: T2, Tyrosine-protein phosphatase non-receptor type 1; assay: Competitive inhibition of PTP1B (1 to 298 residues) (unknown origin) using 60 uM DifMUP as substrate preincubated for 30 mins followed by substrate addition and measured after 30 mins by fluorescence assay; procedure, shortened: as §3
[6] = Intrinsic redox activity of compound after 60 mins in presence of resazurin/DTT
[7] = target: T2, Tyrosine-protein phosphatase non-receptor type 1; assay: Competitive inhibition of PTP1B (1 to 298 residues) (unknown origin) using 30 uM DifMUP as substrate preincubated for 30 mins followed by substrate addition and measured after 30 mins by fluorescence assay; procedure, shortened: as §2
[8] = target: T2, Tyrosine-protein phosphatase non-receptor type 1; assay: as §1; procedure, shortened: as §2
[9] = Self-aggregating behavior of compound at 32 to 500 uM by 1D-1H NMR method; assay type: physicochemical
Procedure, shortened: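 Self-association check by 1D 1H NMR. Dilution series from 500 to 32 μM compound in 5 mM TRIS pH 7.4, 50 mM NaCl, 5% DMSO-d6. Concentration-dependent shifts of aromatic resonances were monitored.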

inhibition [1] | Activity [2] | IC50 [8] [µM] | SMILES | other results
inactive |  |  | CC(=O)Oc1c(C)c(C)c2c(c1C)CC[C@@](C)(CCC[C@H](C)CCC[C@H](C)CCCC(C)C)O2 | 
 | inactive | 20 | Cc1c(C)c2c(c(C)c1OC(=O)CCC(=O)O)CC[C@@](C)(CCC[C@H](C)CCC[C@H](C)CCCC(C)C)O2 [(+)-ALPHA-TOCOPHERYL SUCCINATE] | inhibition [3]: Active; IC50 [4]: 25.1 µM; IC50 [5]: 45.6 µM; Activity [6]: inactive; IC50 [7]: 39 µM

The next lines start with the compound.

SMILES | inhibition [1] | Activity [2] | IC50 [8] [µM] | other results
CN(C)c1ccc2nc3ccc(=[N+](C)C)cc-3sc2c1 | Active |  |  | 
Cc1c(C)c2c(c(C)c1O)CC[C@@](C)(CCC[C@H](C)CCC[C@H](C)CCCC(C)C)O2 | inactive |  |  | 
Cc1c(C)c2c(c(C)c1OC(=O)CCC(=O)O)CCC(C)(C)O2 | inactive |  |  | 
O=C(O)C(=O)Nc1sc2c(c1C(=O)O)CCNC2 |  | inactive |  | 
COc1ccc2cc3[n+](cc2c1OC)CCc1cc2c(cc1-3)OCO2 [BERBERINE] |  | Active | 67 | Activity [9]: Active
COc1cc2c(cc1OC)-c1cc3ccc(OC)c(OC)c3c[n+]1CC2 [PALMITINE] |  | Active | 234 | 

From ChEMBL document CHEMBL4261523, “PAIN-less identification and evaluation of small molecule inhibitors against protein tyrosine phosphatase 1B” (Medchemcomm, 2017)
